Converted amounts (≈) assume the structure as drawn. The source made the active and inactive calls. No cut-off for these calls is given here.
Experiments:
[1] = Inhibition of PDE4 expressed in HEK293 cells coexpressing cyclic nucleotide gated ion channel mutant assessed as inhibition of NECA-induced cAMP production treated 15 mins before NECA challenge measured after 45 mins by FLIPR assay; format: cell-based
[2] = biological target: 3',5'-cyclic-AMP phosphodiesterase 4B (Homo sapiens, UniProt Q07343); assay: Inhibition of human His6-tagged PDE4B (152-487) expressed in Escherichia coli BL21 (DE3) after 1 hr
3',5'-cyclic-AMP phosphodiesterase 4B, sequence (Q07343 whole entry): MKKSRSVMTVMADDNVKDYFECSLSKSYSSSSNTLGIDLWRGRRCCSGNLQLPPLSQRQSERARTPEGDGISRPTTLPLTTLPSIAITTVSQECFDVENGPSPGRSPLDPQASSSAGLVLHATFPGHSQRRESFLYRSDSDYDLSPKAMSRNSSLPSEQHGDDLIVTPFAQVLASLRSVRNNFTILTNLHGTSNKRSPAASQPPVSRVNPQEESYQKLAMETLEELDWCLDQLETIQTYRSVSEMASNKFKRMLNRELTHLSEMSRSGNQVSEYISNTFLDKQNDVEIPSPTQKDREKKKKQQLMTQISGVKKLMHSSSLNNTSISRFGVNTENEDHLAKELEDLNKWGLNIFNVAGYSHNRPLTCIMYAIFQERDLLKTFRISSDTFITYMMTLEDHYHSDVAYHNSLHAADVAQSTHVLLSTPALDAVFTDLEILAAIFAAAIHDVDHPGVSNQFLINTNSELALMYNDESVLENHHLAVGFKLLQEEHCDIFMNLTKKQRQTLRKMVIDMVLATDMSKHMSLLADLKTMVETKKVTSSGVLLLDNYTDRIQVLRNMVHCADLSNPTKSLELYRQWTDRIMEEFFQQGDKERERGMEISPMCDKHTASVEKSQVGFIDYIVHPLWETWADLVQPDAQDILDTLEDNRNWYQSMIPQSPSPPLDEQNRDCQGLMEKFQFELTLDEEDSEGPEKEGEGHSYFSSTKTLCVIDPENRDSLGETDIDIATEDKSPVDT

[3] = Solubility in 0.1 M phosphate buffer at pH 7.4 by shake-flask method; format: physicochemical
Outline: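 Shake-flask solubility in 0.1 M phosphate buffer, pH 7.4.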

[4] = test system: HEK293; assay: Inhibition of PDE4 expressed in HEK293 cells coexpressing cyclic nucleotide gated ion channel mutant assessed as inhibition of NECA-induced cAMP production at 70 uM treated 15 mins before NECA challenge measured after 45 mins by FLIPR assay; format: cell-based
[5] = Solubility in water; format: physicochemical
[6] = organism: Oryctolagus cuniculus; assay: Antiinflammatory activity in rabbit assessed as inhibition of lacrimal gland inflammation-induced dry eye at 0.001 to 10 ug/ml bid for 4 days; format: functional, organism-based; details: Lachrymal gland, 0.01 to 10 ug/ml, in the assay text read “0.01 to 10 ug/ml” for “0.001 to 10 ug/ml”
Outline: (§1)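 Rabbit dry eye induced by lacrimal gland inflammation. Compound given topically b.i.d. for 4 days. Read-out is corneal staining, scored as percent inhibition versus vehicle, with dexamethasone (100 µg/mL) as positive control. Statistics by ANOVA with Dunnett's post-test.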

[7] = test system: Rattus norvegicus; assay: Induction of tear secretion in rat at 10 ug/ml by topical administration after 10 mins by phenol red thread test; format: functional, organism-based
Outline: (§2)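 Rats received compound topically, and tear secretion was measured 10 min later by phenol red thread test. Percent increase is relative to untreated animals, and significance is versus saline by ANOVA with Dunnett's post-test. Positive control was isoproterenol (10 µg/mL).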

[8] = organism: Oryctolagus cuniculus; assay: Antiinflammatory activity in rabbit assessed as inhibition of lacrimal gland inflammation-induced dry eye at 10 ng/ml to 10 ug/ml bid for 4 days; format: functional, organism-based; details: Lachrymal gland; outline: as §1
[9] = test system: Rattus norvegicus; assay: Induction of tear secretion in rat at 100 ug/ml by topical administration after 10 mins by phenol red thread test; format: functional, organism-based; outline: as §2

Compound	IC50 [1] [nM]	IC50 [2] [nM]	solubility thermodynamic [3] [µg/mL]	other results
O=C(Nc1c(Cl)cncc1Cl)c1ccc(OC(F)F)c(OCC2CC2)c1 [ROFLUMILAST]	1			
COc1ccc2c(Nc3c(Cl)cncc3Cl)ncnc2c1OC1CCCC1	10000	2300		
COc1ccc2c(Nc3c(Cl)cncc3Cl)nccc2c1OC1CCCC1		500		inhibition [4]: inactive
COc1ccc2c(Nc3c(Cl)cncc3Cl)nncc2c1OC1CCCC1	1100	400		
COc1ccc2c(Nc3c(Cl)cncc3Cl)cc(=O)oc2c1OCCCCCCCCN(C)C	150	2		
COc1ccc2c(Nc3c(Cl)cncc3Cl)coc2c1OC1CCCC1	> 30000	16000		
COc1ccc(C(=O)Nc2c(Cl)cncc2Cl)cc1OC1CCCC1	13			
COc1ccc2c(Nc3c(Cl)cncc3Cl)ccnc2c1OC1CCCC1	8200	3300		
COc1ccc2c(c1OC1CCCC1)OCCC2Nc1c(Cl)cncc1Cl (stereo not given)	> 30000	> 30000		

More lines, main results first:

IC50 [1] [nM]	IC50 [2] [nM]	solubility thermodynamic [3] [µg/mL]	Compound	other results
> 30000	670		COc1ccc2c(Nc3c(Cl)cncc3Cl)cc(=O)oc2c1OCCCN(C)C	
180	5		COc1ccc2c(Nc3c(Cl)cncc3Cl)cc(=O)oc2c1OCCCCCCN(C)C	
660	21	60 (≈ 129 µM)	COc1ccc2c(Nc3c(Cl)cncc3Cl)cc(=O)oc2c1OCCCCCN(C)C	
5350	1180		COc1ccc2c(Nc3c(Cl)cncc3Cl)cc(=O)oc2c1OCC(=O)O	
890	80		COc1ccc2c(Nc3c(Cl)cncc3Cl)cc(=O)oc2c1OCCCC(=O)O	
30	1	300 (≈ 589 µM)	COc1ccc2c(Nc3c(Cl)cncc3Cl)cc(=O)oc2c1OCCCCCCCCC(=O)O	
280	17	900 (≈ 1930 µM)	COc1ccc2c(Nc3c(Cl)cncc3Cl)cc(=O)oc2c1OCCCCCC(=O)O	solubility [5]: 900 µg/mL (≈ 1930 µM)
150	3		COc1ccc2c(Nc3c(Cl)cncc3Cl)cc(=O)oc2c1OCCCCCCCN(C)C	
120	2	1400 (≈ 2910 µM)	COc1ccc2c(Nc3c(Cl)cncc3Cl)cc(=O)oc2c1OCCCCCCC(=O)O	solubility [5]: 1400 µg/mL (≈ 2910 µM)
730	43	500 (≈ 1100 µM)	COc1ccc2c(Nc3c(Cl)cncc3Cl)cc(=O)oc2c1OCCCCC(=O)O	
40	2	300 (≈ 606 µM)	COc1ccc2c(Nc3c(Cl)cncc3Cl)cc(=O)oc2c1OCCCCCCCC(=O)O	
28		0.3 (≈ 0.712 µM)	COc1ccc2c(Nc3c(Cl)cncc3Cl)cc(=O)oc2c1OC1CCCC1	
1820	45	1800 (≈ 3980 µM)	COc1ccc2c(Nc3c(Cl)cncc3Cl)cc(=O)oc2c1OCCCCN(C)C	Activity [6]: Active; Activity [7]: Active; Activity [8]: Active; Activity [9]: Active
